Series [1] has as its system Saccharomyces cerevisiae. The series can be described thus: Antifungal activity against Saccharomyces cerevisiae ATCC 7754 after 48 hr by broth macrodilution method. As to conditions: ATCC 7754, 48 h.
For series [2], the system named is Radical scavenging activity. The series is described as follows: Antioxidant activity assessed as DPPH free radical scavenging activity after 20 min. Type of series: functional. The gist of the method:
(§1)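 DPPH scavenging. The mix held 100 mM acetate buffer pH 5.5, ethanol, ethanolic DPPH and sample. It stood 20 min at room temperature, then absorbance was read at 517 nm. Results are % decrease versus a DPPH control. IC50 was interpolated from concentration-inhibition curves, as the mean of triplicates.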

In series [3] the test system is Saccharomyces cerevisiae. The series can be described thus: microbe, parasite or virus in culture. The series is classed as functional. As to conditions: ATCC 7754, 48 h.
Series [4] has as its system Saccharomyces cerevisiae. The series can be described thus: microbe, parasite or virus in culture. The series is classed as functional. To be noted: ATCC 7754, 48 h. The source holds these as a separate data set.
Series [5] has as its system Saccharomyces cerevisiae. The series can be described thus: microbe, parasite or virus in culture. Type of series: functional. As to conditions: ATCC 7754, 48 h. The source holds these as a separate data set.
The subject of series [6] is Saccharomyces cerevisiae. The series can be described thus: microbe, parasite or virus in culture. The series is classed as functional. As to conditions: ATCC 7754, 48 h. The source holds these as a separate data set.
In series [7] the test system is Saccharomyces cerevisiae. The series is described as follows: Drug uptake in Saccharomyces cerevisiae ATCC 7754 at 50 to 100 ug/ml after 5 seconds. To be noted: in vivo, 5 s. Type of series: ADME, organism-based. The gist of the method:
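Adsorption to cells. Yeast grown overnight with shaking in YPD at 30 °C was washed twice in 50 mM MOPS pH 6.0. Compound was mixed with or without cells (10^8 cells/mL) in this buffer at 30 °C and vortexed 5 s. After 2 min centrifugation, supernatant absorbance was read at 272 nm.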

In series [8] the test system is Saccharomyces cerevisiae. The series can be described thus: Antifungal activity against Saccharomyces cerevisiae ATCC 7754 at 12.5 to 50 ug/ml after 1 hr by time kill analysis. Type of series: functional, organism-based. The gist of the method: (§2)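 Time-kill assay. A 5-h, 30 °C preculture was inoculated into ME broth containing compound, initial 5.8 × 10^5 CFU/mL, then grown at 30 °C without shaking. Samples were taken at selected times over 48 h, serially diluted in sterile saline and plated on YPD agar. Plates were incubated 24 h at 30 °C before counting viable CFU.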

Series [9] has as its system Radical scavenging activity. The series is described as follows: Antioxidant activity assessed as DPPH free radical scavenging activity up to 800 ug/ml after 20 min. The series is classed as functional. In outline:
as §1
On the technique in general: DPPH is a stable violet radical that fades when it is reduced.

Series [10] deals with Saccharomyces cerevisiae. The series is described as follows: Antifungal activity against Saccharomyces cerevisiae ATCC 7754 at MFC after 2 hr. The series is classed as functional, organism-based. The gist of the method: as §2
The test system of series [11] is Saccharomyces cerevisiae. The series is described as follows: Antifungal activity against Saccharomyces cerevisiae ATCC 7754 at MFC to 4 times MFC treated 24 hr after incubation measured up to 30 hr. Type of series: functional, organism-based. In outline: (§3)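 Growth-stage kill test. Yeast at 10^5 cells/mL was inoculated into ME broth. Compound at MFC, 2× MFC or 4× MFC was added after 0, 4 or 24 h of incubation, and viable cells were then followed over time.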

The test system of series [12] is Saccharomyces cerevisiae. The series is described as follows: Antifungal activity against Saccharomyces cerevisiae ATCC 7754 at 3.13 to 12.5 ug/ml after 1 hr by time kill analysis. Type of series: functional, organism-based. In outline:
as §2

Series [13] has as its system Saccharomyces cerevisiae. The series is described as follows: Antifungal activity against Saccharomyces cerevisiae ATCC 7754 at MFC to 4 times MFC treated 4 hr after incubation measured up to 30 hr. Type of series: functional, organism-based. The gist of the method:
as §3

Converted amounts (≈) assume the structure as drawn. The source made the active and inactive calls. The calls are words filed in the database; no cut-off is given here. Where only a bound is given, the exact number is not on record here.

As to `CCCCCCCCCOC(=O)c1ccc(OC)c(O)c1`, in the series with Saccharomyces cerevisiae [1], the MFC was above 400 µg/mL and the MIC is above 400 µg/mL. In addition, the result in series [2] was Active.
In the case of `CCCCCCCCCOC(=O)c1ccc(O)c(OC)c1`, in the series with Saccharomyces cerevisiae [1], the MFC was above 400 µg/mL and the MIC was above 400 µg/mL. The outcome in [2] was Active.
`CCCCCCCO` [1-HEPTANOL]: in the series on Saccharomyces cerevisiae [1], the MFC was above 1600 µg/mL and the MIC is 800 µg/mL (≈ 6880 µM).
For `CCCCCCO` [1-HEXANOL] the same measures were above 1600 µg/mL and above 1600 µg/mL.
With `O=C(O)c1cc(O)cc(O)c1` [3,5-DIHYDROXYBENZOIC ACID], in the series on Saccharomyces cerevisiae [1], the MFC was above 3200 µg/mL and the MIC is 3200 µg/mL (≈ 20800 µM).
For `O=C(O)c1cccc(O)c1` [3-HYDROXYBENZOIC ACID] the same measures were above 3200 µg/mL and 3200 µg/mL (≈ 23200 µM).
For the compound `O=C(O)c1ccccc1` [BENZOIC ACID], the MFC against Saccharomyces cerevisiae [1], against Saccharomyces cerevisiae [4] and in the series with Saccharomyces cerevisiae [6] was 1600 µg/mL (≈ 13100 µM) in each case. Besides, the MIC is 800 µg/mL (≈ 6550 µM) in the series on Saccharomyces cerevisiae [1]; above 1600 µg/mL against Saccharomyces cerevisiae [3]; 800 µg/mL (≈ 6550 µM) in the series on Saccharomyces cerevisiae [4]; above 1600 µg/mL against Saccharomyces cerevisiae [5]; 800 µg/mL (≈ 6550 µM) with Saccharomyces cerevisiae [6].
In the series on Saccharomyces cerevisiae [1], `O=C(OC1CCC2CCCCC2C1)c1cc(O)c(O)c(O)c1` (configuration not stated) [DECAHYDRO-2-NAPHTHYL GALLATE] registered an MFC of 50 µg/mL (≈ 163 µM) and an MIC of 50 µg/mL (≈ 163 µM).
Take `CCCCCCCCCCO` [DECANOL]: in the series on Saccharomyces cerevisiae [1], the MFC was determined as 50 µg/mL (≈ 316 µM) and the MIC turned out to be 50 µg/mL (≈ 316 µM).
Turning to `CCCCCCCCCCOC(=O)c1cc(O)c(O)c(O)c1` [DECYL GALLATE], in the series on Saccharomyces cerevisiae [1], the MFC was found to be 25 µg/mL (≈ 80.5 µM) and the MIC is 12.5 µg/mL (≈ 40.3 µM).
Compound `CCCCCCCCCCCCO` [DODECANOL] registered an MFC in the series on Saccharomyces cerevisiae [1] above 1600 µg/mL.
With `CCCCCCCCCCCCOC(=O)c1cc(O)c(O)c(O)c1` [DODECYL GALLATE], in the series on Saccharomyces cerevisiae [1], the MFC was above 1600 µg/mL and the MIC is above 1600 µg/mL. The Drug uptake result in the series with Saccharomyces cerevisiae [7] was “Active”.
On to `COC(=O)c1cc(O)c(O)c(O)c1` [GALLIC ACID METHYL ESTER], for which, in the series on Saccharomyces cerevisiae [1], the MIC was above 3200 µg/mL.
Same read-out and setting: with `O=C(O)c1cc(O)c(O)c(O)c1` [GALLIC ACID] the figure was above 3200 µg/mL.
Regarding `CC(C)=CCC/C(C)=C/COC(=O)c1cc(O)c(O)c(O)c1` [Geranyl gallate], in the series on Saccharomyces cerevisiae [1], the MFC is 50 µg/mL (≈ 163 µM) and the MIC was determined as 50 µg/mL (≈ 163 µM). Also, the result in the series on Saccharomyces cerevisiae [8] was Active.
In the series on Saccharomyces cerevisiae [1], `CCCCCCCOC(=O)c1cc(O)c(O)c(O)c1` [HEPTYL GALLATE] returned an MFC of 100 µg/mL (≈ 373 µM) and an MIC of 100 µg/mL (≈ 373 µM).
In the series with Saccharomyces cerevisiae [1], `CCCCCCOC(=O)c1ccc(O)c(O)c1` [HEXYL 3,4-DIHYDROXYBENZOATE] yielded an MFC of 400 µg/mL (≈ 1680 µM) and an MIC of 400 µg/mL (≈ 1680 µM).
As to `CCCCCCOC(=O)c1cc(O)cc(O)c1` [HEXYL 3,5-DIHYDROXYBENZOATE], in [9], the result was inactive. The same compound returned an MIC in the series on Saccharomyces cerevisiae [1] above 800 µg/mL.
Turning to `CCCCCCOC(=O)c1ccc(O)cc1` [HEXYL 4-HYDROXYBENZOATE], the result in [9] was inactive. This compound also came in with an MIC against Saccharomyces cerevisiae [1] above 800 µg/mL.
Turning to `CCCCCCOC(=O)c1cc(O)c(O)c(O)c1` [HEXYL GALLATE], in the series with Saccharomyces cerevisiae [1], the MFC came to 400 µg/mL (≈ 1570 µM) and the MIC was 400 µg/mL (≈ 1570 µM).
In the case of `CCCCCCCCCO` [NONANOL], in the series with Saccharomyces cerevisiae [1], the MFC was found to be 200 µg/mL (≈ 1390 µM) and the MIC came out at 100 µg/mL (≈ 693 µM).
With `CCCCCCCCCOC(=O)c1ccc(O)c(O)c1` [NONYL 3,4-DIHYDROXYBENZOATE], in the series on Saccharomyces cerevisiae [1], the MFC turned out to be 12.5 µg/mL (≈ 44.6 µM) and the MIC came to 6.25 µg/mL (≈ 22.3 µM). The result in series [2] was Active.
The matching figures for `CCCCCCCCCOC(=O)c1cc(O)cc(O)c1` [NONYL 3,5-DIHYDROXYBENZOATE]: above 400 µg/mL, above 400 µg/mL and “inactive”.
With `CCCCCCCCCOC(=O)c1cccc(O)c1` [NONYL 3-HYDROXYBENZOATE], in the series with Saccharomyces cerevisiae [1], the MFC is above 400 µg/mL and the MIC is above 400 µg/mL. In series [2], the outcome was inactive.
`CCCCCCCCCOC(=O)c1ccc(O)cc1` [NONYL 4-HYDROXYBENZOATE] had an MIC against Saccharomyces cerevisiae [1] above 400 µg/mL. In addition, in [2], the result was inactive.
For `CCCCCCCCCOC(=O)c1ccccc1` [NONYL BENZOATE] the same measures were above 400 µg/mL and “inactive”.
Turning to `CCCCCCCCCOC(=O)c1cc(O)c(O)c(O)c1` [NONYL GALLATE], the MFC is 12.5 µg/mL (≈ 42.2 µM) with Saccharomyces cerevisiae [1]; 25 µg/mL (≈ 84.4 µM) with Saccharomyces cerevisiae [3]; 12.5 µg/mL (≈ 42.2 µM) against Saccharomyces cerevisiae [4]; 50 µg/mL (≈ 169 µM) in the series on Saccharomyces cerevisiae [5]; 12.5 µg/mL (≈ 42.2 µM) against Saccharomyces cerevisiae [6]. Moreover, the MIC stood at 6.25 µg/mL (≈ 21.1 µM) against Saccharomyces cerevisiae [1]; 12.5 µg/mL (≈ 42.2 µM) in the series with Saccharomyces cerevisiae [3]; 6.25 µg/mL (≈ 21.1 µM) with Saccharomyces cerevisiae [4]; 25 µg/mL (≈ 84.4 µM) in the series on Saccharomyces cerevisiae [5]; 6.25 µg/mL (≈ 21.1 µM) in the series with Saccharomyces cerevisiae [6]. In addition, the outcome (in [2]; in the series with Saccharomyces cerevisiae [10]; in the series on Saccharomyces cerevisiae [11]; in the series on Saccharomyces cerevisiae [12]; in the series with Saccharomyces cerevisiae [13]) was Active. Also, in the series with Saccharomyces cerevisiae [7], the Drug uptake entry is “Active”.
With `CCCCCCCCO` [OCTANOL], in the series with Saccharomyces cerevisiae [1], the MFC worked out at 800 µg/mL (≈ 6140 µM) and the MIC came to 200 µg/mL (≈ 1540 µM).
The matching figures for `O=C(O)c1ccc(O)cc1` [PARABEN]: above 3200 µg/mL and 1600 µg/mL (≈ 11600 µM).
For `CCCOC(=O)c1cc(O)c(O)c(O)c1` [PROPYL GALLATE] the same measures were above 3200 µg/mL and 3200 µg/mL (≈ 15100 µM).
In the series with Saccharomyces cerevisiae [1], `O=C(O)c1ccc(O)c(O)c1` [PROTOCATECHUIC ACID] yielded an MFC above 3200 µg/mL and an MIC of 3200 µg/mL (≈ 20800 µM).
For `C/C=C/C=C/C(=O)O` [SORBIC ACID], the MIC in the series with Saccharomyces cerevisiae [3] was above 1600 µg/mL; with Saccharomyces cerevisiae [4], 800 µg/mL (≈ 7130 µM); in the series on Saccharomyces cerevisiae [5], above 1600 µg/mL; with Saccharomyces cerevisiae [6], 400 µg/mL (≈ 3570 µM). In addition, the results for the MFC with Saccharomyces cerevisiae [4] and with Saccharomyces cerevisiae [6] were 3200 µg/mL (≈ 28500 µM) and 1600 µg/mL (≈ 14300 µM), respectively.
Consider `CCCCCCCCCCCCCO` [TRIDECAN-1-OL], for which, in the series with Saccharomyces cerevisiae [1], the MIC is above 1600 µg/mL.
In the case of `CCCCCCCCCCCO` [UNDECANOL], in the series on Saccharomyces cerevisiae [1], the MFC stood at 25 µg/mL (≈ 145 µM) and the MIC worked out at 25 µg/mL (≈ 145 µM).
In the series on Saccharomyces cerevisiae [1], `CCCCCCCCCCCOC(=O)c1cc(O)c(O)c(O)c1` [UNDECYL GALLATE] showed an MFC above 1600 µg/mL and an MIC above 1600 µg/mL.
